Experiment [1] concerns Candida parapsilosis. In words: Antifungal activity against Candida parapsilosis cgmcc2.3989 measured after 48 hrs by broth microdilution method. As to conditions: Lodderomyces parapsilosis, cgmcc2.3989, 48 h. In kind it is functional. The method, boiled down: (§1)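 Modified CLSI M27-A2 microdilution. Yeast colonies were diluted in MOPS-buffered RPMI 1640 to a final (0.5–1) × 10^3 CFU mL−1 and mixed with an equal volume of peptide serially diluted in 0.2% BSA. After 48 h at 28 °C, MIC was read at A492 as the lowest concentration inhibiting 95% of growth. At least three independent experiments, each with three technical replicates.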
(Broth dilution looks for growth in wells or tubes with falling amounts of substance.)

Experiment [2] deals with Candida albicans. Kind of experiment: Antifungal activity against Candida albicans cgmcc2.2086 infected in C57BL/6 mouse model of keratitis assessed as reduction in fungal hyphae infiltration into corneal stroma at 1 mg/ml administered as topical eye drop every 5 mins for first 4 hrs and every 30 mins for next 7 hrs measured post-last dose by periodic acid schiff staining-based histological analysis. In kind it is functional, organism-based.

Experiment [3] has as its system Candida parapsilosis. Kind of experiment: Fungicidal activity against Candida parapsilosis cgmcc2.3989 incubated for 48 hrs followed by replating on YM agar plate and measured after 48 hrs. In kind it is functional. In a few lines: (§2)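 Yeast diluted in MOPS-buffered RPMI 1640 to (0.5–1) × 10^3 CFU/mL (CLSI M27-A2, modified) and mixed 1:1 with peptide serially diluted in 0.2% BSA. After 48 h at 28 °C, 50 μL per well was plated on YM agar and incubated 48 h at 28 °C. MFC taken as the lowest concentration killing ≥99.9% of cells. Three or more independent experiments, triplicate wells.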

In experiment [4] the test system is Candida tropicalis. In words: Antifungal activity against Candida tropicalis cgmcc2.1975 measured after 48 hrs by broth microdilution method. Particulars: cgmcc2.1975, 48 h. In kind it is functional. In a few lines: as §1
For experiment [5], the system named is Candida tropicalis. In words: Fungicidal activity against Candida tropicalis cgmcc2.1975 incubated for 48 hrs followed by replating on YM agar plate and measured after 48 hrs. In kind it is functional. In a few lines: as §2
Experiment [6] has as its system Candida albicans. In words: Fungicidal activity against Candida albicans cgmcc2.2086 incubated for 48 hrs followed by replating on YM agar plate and measured after 48 hrs. In kind it is functional. In a few lines: as §2
For experiment [7], the system named is Candida albicans. Kind of experiment: Antifungal activity against Candida albicans cgmcc2.2086 infected in C57BL/6 mouse model of keratitis assessed as reduction in fungal colonies in eyeballs at 1 mg/ml administered as topical eye drop every 5 mins for first 4 hrs and every 30 mins for next 7 hrs measured post-last dose by agar plate method relative to control. Also on record: scale not given: the % may be the effect or the level left. In kind it is functional.

Experiment [8] has as its system Candida albicans. In words: Antifungal activity against Candida albicans cgmcc2.2086 infected in C57BL/6 mouse model of keratitis assessed as appearance of transparent corneas at 1 mg/ml administered as topical eye drop every 5 mins for first 4 hrs and every 30 mins for next 7 hrs measured post-last dose. In kind it is functional, organism-based.
For experiment [9], the system named is Candida albicans. In words: Antifungal activity against Candida albicans cgmcc2.2086 infected in C57BL/6 mouse model of keratitis assessed as reduction in fungal hyphae extention into corneal stroma at 1 mg/ml administered as topical eye drop every 5 mins for first 4 hrs and every 30 mins for next 7 hrs measured post-last dose by periodic acid schiff staining-based histological analysis. In kind it is functional, organism-based.

Experiment [10] concerns Candida albicans. In words: Antifungal activity against Candida albicans cgmcc2.2086 measured after 48 hrs by broth microdilution method. In kind it is functional. Particulars: cgmcc2.2086, 48 h. In a few lines: as §1
Experiment [11] relates to Candida albicans. Kind of experiment: Antifungal activity against Candida albicans cgmcc2.2086 infected in C57BL/6 mouse model of keratitis assessed as reduction in clinical score at 1 mg/ml administered as topical eye drop every 5 mins for first 4 hrs and every 30 mins for next 7 hrs measured post-last dose. In kind it is functional, organism-based.
Experiment [12] concerns Candida albicans. In words: Antifungal activity against Candida albicans cgmcc2.2086 infected in C57BL/6 mouse model of keratitis assessed as appearance of transparent irises at 1 mg/ml administered as topical eye drop every 5 mins for first 4 hrs and every 30 mins for next 7 hrs measured post-last dose. In kind it is functional, organism-based.

Converted amounts (≈) assume the structure as drawn. The source made the active and inactive calls. No cut-off for these calls is given here.

`C[C@@H]1[C@H](O)[C@@H](C)/C=C/C=C/C=C/C=C/C=C/C=C/C=C/[C@H](O[C@@H]2O[C@H](C)[C@@H](O)[C@H](N)[C@@H]2O)C[C@@H]2O[C@](O)(C[C@@H](O)C[C@@H](O)[C@H](O)CC[C@@H](O)C[C@@H](O)CC(=O)O[C@H]1C)C[C@H](O)[C@H]2C(=O)O` [AMPHOTERICIN B]: the MIC95 came out at 2 µM (≈ 1.85 µg/mL) in experiment [1], 1 µM (≈ 0.924 µg/mL) in experiment [4] and 1 µM (≈ 0.924 µg/mL) in experiment [10]. Further, the outcome in experiment [2], in experiment [8], in experiment [9], in experiment [11] and in [12] was Active. The “MFC<=99.9” value turned out to be 4 µM (≈ 3.7 µg/mL) in [3], 2 µM (≈ 1.85 µg/mL) in experiment [5] and 2 µM (≈ 1.85 µg/mL) in [6]. Besides, in experiment [7], the Activity entry is “<=80%”.

The values above are taken from ChEMBL document CHEMBL4350958, “Rational Design of Short Peptide Variants by Using Kunitzin-RE, an Amphibian-Derived Bioactivity Peptide, for Acquired Potent Broad-Spectrum Antimicrobial and Improved Therapeutic Potential of Commensalism Coinfection of Pathogens” (J Med Chem, 2019).
